Converted amounts (≈) assume the structure as drawn.
Legend:
[1] = Lipophilicity, logD of the compound at pH 7.4 by UPHLC analysis; type: physicochemical; conditions: buffer
[2] = Drug uptake in C57BL/6J Jcl mouse assessed as brain concentration at 10 mg/kg, po measured after 60 mins by LC-MS/MS analysis; type: ADME, organism-based; conditions: read-out: Drug uptake
In short: (§1)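 Male C57BL/6J Jcl mice, 8 weeks old, given a single oral dose as a suspension in 0.5% methylcellulose at 10 mL/kg. Plasma and brain hemispheres collected 60 min post-dose (n = 4 per group). Levels measured by LC/MS/MS.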

[3] = Drug uptake in C57BL/6J Jcl mouse assessed as plasma concentration at 10 mg/kg, po measured after 60 mins by LC-MS/MS analysis; type: ADME, organism-based; conditions: read-out: Drug uptake; in short: as §1
[4] = Drug uptake in C57BL/6J Jcl mouse assessed as brain concentration at 0.1 mg/kg, po measured after 60 mins by LC-MS/MS analysis; type: ADME, organism-based; conditions: read-out: Drug uptake; in short: as §1
[5] = Drug uptake in C57BL/6J Jcl mouse assessed as plasma concentration at 0.3 mg/kg, po measured after 60 mins by LC-MS/MS analysis; type: ADME, organism-based; conditions: read-out: Drug uptake; in short: as §1
[6] = Aqueous solubility of the compound in pH 6.8 JP2 fluid measured after 18 hrs by shake flask method based UHPLC analysis; type: physicochemical
[7] = Drug uptake in C57BL/6J Jcl mouse assessed as plasma concentration at 1 mg/kg, po measured after 60 mins by LC-MS/MS analysis; type: ADME, organism-based; conditions: read-out: Drug uptake; in short: as §1
[8] = Drug uptake in C57BL/6J Jcl mouse assessed as plasma concentration at 3 mg/kg, po measured after 60 mins by LC-MS/MS analysis; type: ADME, organism-based; conditions: read-out: Drug uptake; in short: as §1
[9] = Drug uptake in C57BL/6J Jcl mouse assessed as brain concentration at 3 mg/kg, po measured after 60 mins by LC-MS/MS analysis; type: ADME, organism-based; conditions: read-out: Drug uptake; in short: as §1
[10] = Drug uptake in C57BL/6J Jcl mouse assessed as plasma concentration at 0.1 mg/kg, po measured after 60 mins by LC-MS/MS analysis; type: ADME, organism-based; conditions: read-out: Drug uptake; in short: as §1
[11] = Drug uptake in C57BL/6J Jcl mouse assessed as brain concentration at 0.3 mg/kg, po measured after 60 mins by LC-MS/MS analysis; type: ADME, organism-based; conditions: read-out: Drug uptake; in short: as §1
[12] = Drug uptake in C57BL/6J Jcl mouse assessed as brain concentration at 1 mg/kg, po measured after 60 mins by LC-MS/MS analysis; type: ADME, organism-based; conditions: read-out: Drug uptake; in short: as §1

Row | Compound | logD [1] | also measured
1 | O=C1CCC(CCC(=O)N2CCC(COc3ccc(F)cc3Cl)CC2)N1 (stereo unspecified) | 3 | 
2 | Cc1cc(COC2CN(C(=O)[C@H]3C[C@]4(COC(=O)N4)C3)C2)ccc1Cl | 2.4 | 
3 | CC(Oc1ccc(F)cc1Cl)C1CCN(C(=O)[C@H]2C[C@]3(COC(=O)N3)C2)CC1 (stereo partly specified) | 2.8 | 
4 | O=C1N[C@]2(CO1)C[C@H](C(=O)N1CC(OCc3ccc(C(F)(F)F)c(C(F)(F)F)c3)C1)C2 | 2.5 | 
5 | O=C1N[C@]2(CO1)C[C@H](C(=O)N1CC(OCc3ccc(Cl)cc3Cl)C1)C2 | 2.5 | 
6 | O=C1CC[C@@H](CCC(=O)N2CCC(COc3ccc(F)cc3Cl)CC2)N1 | 2.7 | 
7 | O=C1N[C@]2(CO1)C[C@H](C(=O)N1CC(OCc3ccc(C(F)(F)F)c(Cl)c3)C1)C2 | 2.4 | 
8 | O=C1CCC2(CCCN(C(=O)N3CCC(COc4ccc(F)cc4Cl)CC3)C2)N1 (stereo unspecified) | 3.1 | 
9 | O=C1CCC(COC(=O)N2CCC(COc3ccc(F)cc3Cl)CC2)N1 (stereo unspecified) | 2.7 | 
10 | O=C1N[C@]2(CO1)C[C@H](C(=O)N1CCC(COc3ccc(F)cc3Cl)CC1)C2 | 2.6 | 
11 | CCC(Oc1ccc(F)cc1Cl)C1CCN(C(=O)[C@H]2C[C@]3(COC(=O)N3)C2)CC1 (stereo partly specified) | 3.1 | 
12 | O=C1COc2ncc(C(=O)N3CCC(COc4ccc(F)cc4Cl)CC3)cc2N1 | 3 | 
13 | O=C1COCC(CCC(=O)N2CCC(COc3ccc(F)cc3Cl)CC2)N1 (stereo unspecified) | 2.7 | 
14 | Cc1ccc(COC2CN(C(=O)[C@H]3C[C@]4(COC(=O)N4)C3)C2)cc1Cl | 2.3 | concentration at 1 h [2]: 711 ng/g; concentration at 1 h [3]: 1520 ng/mL; concentration at 1 h [4]: 31 ng/g; concentration at 1 h [5]: 62 ng/mL; solubility thermodynamic at 18 h [6]: 330 µg/mL (≈ 905 µM); concentration at 1 h [7]: 163 ng/mL; concentration at 1 h [8]: 457 ng/mL; concentration at 1 h [9]: 322 ng/g; concentration at 1 h [10]: 17 ng/mL; concentration at 1 h [11]: 99 ng/g; concentration at 1 h [12]: 169 ng/g
15 | O=C1CC[C@H](CCC(=O)N2CCC(COc3ccc(F)cc3Cl)CC2)N1 | 2.7 | 

— ChEMBL document CHEMBL4808222, “Design and Synthesis of Novel Spiro Derivatives as Potent and Reversible Monoacylglycerol Lipase (MAGL) Inhibitors: Bioisosteric Transformation from 3-Oxo-3,4-dihydro-2H-benzo[b][1,4]oxazin-6-yl Moiety” (J Med Chem, 2021)
